From ChEMBL document CHEMBL1130236, “Design and synthesis of imidazoline derivatives active on glucose homeostasis in a rat model of type II diabetes. 1. Synthesis and biological activities of N-benzyl-N'-(arylalkyl)-2-(4',5'-dihydro-1'H-imidazol-2'-yl)piperazines ” (1997)

Legend:
[1] = test system: Rattus norvegicus; assay: The incremental glycemia values after glucose administration (0.5 g/kg iv), to rats treated with streptozotocin (35 mg/kg iv); assay type: functional
Summary of the method: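 STZ (35 mg/kg iv) male Wistar rats were selected after 2 weeks with basal glycemia 7–10 mM and […]. They received 100 µmol/kg ip once before an iv glucose load. Tail blood was taken at 0, 5, 10, 15, 20 and 30 min. The glucose increment over baseline was integrated over 30 min and normalized as (treated−untreated STZ)/(untreated STZ−nondiabetic control)×100.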

[2] = test system: Rattus norvegicus; assay: The rate of glucose disappearance between 5 and 30 minutes after glucose administration; assay type: functional, organism-based
Summary of the method: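 In the intravenous glucose tolerance test (0.5 g/kg, saphenous vein, pentobarbital anesthesia), STZ-diabetic male Wistar rats had received a single 100 µmol/kg ip dose beforehand. Plasma glucose was sampled from the tail at 5–30 min. The glucose disappearance rate K was computed over 5–30 min and expressed as % variation versus untreated STZ rats.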

[3] = test system: Rattus norvegicus; assay: The glycemia values 30 minutes after glucose administration to streptozotocin rats; assay type: functional
Summary of the method: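 Male Wistar rats (3-month, ~250 g) made diabetic with streptozotocin 35 mg/kg iv in citrate buffer; used 2 weeks later if basal glycemia was 7–10 mM. Single ip dose of 100 µmol/kg (hydrochloride salt), then iv glucose 0.5 g/kg under pentobarbital. Plasma glucose was read by analyzer at 30 min and expressed as % variation versus untreated STZ rats.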

[4] = test system: Rattus norvegicus; assay: The incremental plasma insulin values over 30 minutes after glucose administration.; assay type: functional
Summary of the method: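 Moderately diabetic STZ Wistar rats were given 100 µmol/kg ip once, then 0.5 g/kg iv glucose under pentobarbital. Tail-vein plasma from 0–30 min was stored at −20 °C, and insulin was measured by radioimmunoassay (lower limit 19.5 pmol/L). The incremental insulin over baseline was integrated over 30 min and expressed as % variation versus untreated STZ rats.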

SMILES | Delta G [1] | K [2] | G30 [3] | Delta I [4]
CCN1CCN(Cc2ccccc2Cl)CC1C1=NCCN1 (stereo not drawn) | 70% | 106% | 50% | –
CN1CCN(Cc2ccccc2F)C(C2=NCCN2)C1 (stereo not drawn) | 72% | 108% | 52% | –
CN1CCN(Cc2ccccc2C(F)(F)F)C(C2=NCCN2)C1 (stereo not drawn) | 94% | 63% | 64% | –
COc1cccc(CN2CCN(C)CC2C2=NCCN2)c1OC (stereo not drawn) | 0% | 55% | 58% | 60%
CN1CCN(Cc2ccccc2Cl)CC1C1=NCCN1 (stereo not drawn) | 93% | 148% | 97% | –
CC(C)N1CCN(Cc2ccccc2Cl)CC1C1=NCCN1 (stereo not drawn) | 112% | 95% | 96% | –
CN1CCN(Cc2ccc(Cl)cc2)C(C2=NCCN2)C1 (stereo not drawn) | 0% | 110% | 68% | –
CN1CCN(Cc2cc(Cl)cc(Cl)c2)C(C2=NCCN2)C1 (stereo not drawn) | 0% | 117% | 70% | –
CN1CCN(Cc2ccc(Cl)cc2Cl)CC1C1=NCCN1 (stereo not drawn) | 34% | 152% | 102% | –
CN1CCN(Cc2ccccc2)C(C2=NCCN2)C1 (stereo not drawn) | 0% | 67% | 23% | 16%
CCCN1CCN(Cc2ccccc2Cl)C(C2=NCCN2)C1 (stereo not drawn) | 0% | 37% | 17% | 25%
COc1ccccc1CN1CCN(C)CC1C1=NCCN1 (stereo not drawn) | 47% | 39% | 56% | –
CN1CCN(Cc2cccc(Cl)c2)C(C2=NCCN2)C1 (stereo not drawn) | 0% | 39% | 23% | –
c1ccc(CN2CCN(Cc3ccccc3)C(C3=NCCN3)C2)cc1 (stereo not drawn) | 0% | 43% | 33% | –
Cc1ccccc1CN1CCN(C)CC1C1=NCCN1 (stereo not drawn) | 24% | 81% | 48% | –
Clc1ccccc1CN1CCN(Cc2ccccc2Cl)C(C2=NCCN2)C1 (stereo not drawn) | 0% | 36% | 0% | –

SMILES | Delta G [1] | K [2] | G30 [3] | Delta I [4]
CCN1CCN(Cc2ccccc2Cl)C(C2=NCCN2)C1 (stereo not drawn) | 108% | 34% | 38% | –
CN1CCN(Cc2c(Cl)cccc2Cl)C(C2=NCCN2)C1 (stereo not drawn) | 103% | 107% | 59% | –
CC(C)CN1CCN(Cc2ccc(Cl)cc2Cl)C(C2=NCCN2)C1 (stereo not drawn) | 110% | 119% | 95% | 623%
Clc1ccc(CN2CCN(Cc3ccc(Cl)cc3Cl)C(C3=NCCN3)C2)c(Cl)c1 (stereo not drawn) | 0% | 22% | 18% | –
CN1CCN(Cc2ccccc2Cl)C(C2=NCCN2)C1 (stereo not drawn) | 81% | 98% | 103% | 109%
CN1CCN(Cc2ccc(F)cc2F)C(C2=NCCN2)C1 (stereo not drawn) | 102% | 97% | 106% | –
c1ccc2c(c1)OCC(C1=NCCN1)O2 (stereo not drawn) [IDAZOXAN] | 8% | 79% | 48% | –
CC(C)N1CCN(Cc2ccccc2Cl)C(C2=NCCN2)C1 (stereo not drawn) | 84% | 44% | 83% | –
CN1CCN(Cc2ccc(Cl)c(Cl)c2)C(C2=NCCN2)C1 (stereo not drawn) | 36% | 42% | 47% | –
Clc1ccccc1CN1CCNCC1C1=NCCN1 (stereo not drawn) | 0% | 11% | 0% | –
CCCN1CCN(Cc2ccc(Cl)cc2Cl)C(C2=NCCN2)C1 (stereo not drawn) | 24% | 104% | 80% | –
c1ccc(C(CC2=NCCN2)c2ccccn2)cc1 (stereo not drawn) [MIDAGLIZOLE] | 32% | – | 121% | –
COc1cccc(CN2CCN(C)CC2C2=NCCN2)c1 (stereo not drawn) | 23% | 57% | 68% | 88%
CN1CCN(Cc2ccc(Cl)cc2Cl)C(C2=NCCN2)C1 (stereo not drawn) | 105% | – | 112% | 221%
CN1CCN(Cc2cccc(Cl)c2Cl)C(C2=NCCN2)C1 (stereo not drawn) | 0% | 53% | 36% | –
